Data on four molecules can be found in ChEMBL document CHEMBL1155278, “3,4-Diaryl-isoxazoles and -imidazoles as potent dual inhibitors of p38alpha mitogen activated protein kinase and casein kinase 1delta” (J Med Chem, 2009).

Assay [1] addresses Aurora kinase C (Homo sapiens) (UniProt Q9UQB9). Nature of the assay: Inhibition of Aurora C assessed as residual activity at 10 uM by Cherenkov counting relative to control. Summed up: (§1)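 Single-point profiling at 10 µM in a panel of 78 protein kinases. Kinase activity is expressed as a percentage relative to control assays without compound.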
The target in assay [2] is Dual specificity tyrosine-phosphorylation-regulated kinase 1A (Homo sapiens) (UniProt Q13627). The assay can be described thus: Inhibition of DYRK1A assessed as residual activity at 10 uM by Cherenkov counting relative to control in presence of 50 uM ATP. Put shortly: as §1
Assay [3] has as its target Aurora kinase B (Homo sapiens) (UniProt Q96GD4). Nature of the assay: Inhibition of Aurora B assessed as residual activity at 10 uM by Cherenkov counting relative to control in presence of 20 uM ATP. Put shortly: as §1
The target of assay [4] is Protein kinase C alpha type (Homo sapiens) (UniProt P17252). Nature of the assay: Inhibition of PKCalpha assessed as residual activity at 10 uM by Cherenkov counting relative to control in presence of 20 uM ATP. Put shortly:
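Single-concentration profiling at 10 μM in a 78-kinase panel. Kinase activity is expressed as a percentage of control assays run without compound.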

For assay [5], the target named is Serine/threonine-protein kinase pim-3 (Homo sapiens) (UniProt Q86V86). Nature of the assay: Inhibition of PIM3 assessed as residual activity at 10 uM by Cherenkov counting relative to control in presence of 20 uM ATP.
In assay [6] the target is T1, Inhibitor of nuclear factor kappa-B kinase subunit epsilon (Homo sapiens) (UniProt Q14164).
T1 sequence (whole entry): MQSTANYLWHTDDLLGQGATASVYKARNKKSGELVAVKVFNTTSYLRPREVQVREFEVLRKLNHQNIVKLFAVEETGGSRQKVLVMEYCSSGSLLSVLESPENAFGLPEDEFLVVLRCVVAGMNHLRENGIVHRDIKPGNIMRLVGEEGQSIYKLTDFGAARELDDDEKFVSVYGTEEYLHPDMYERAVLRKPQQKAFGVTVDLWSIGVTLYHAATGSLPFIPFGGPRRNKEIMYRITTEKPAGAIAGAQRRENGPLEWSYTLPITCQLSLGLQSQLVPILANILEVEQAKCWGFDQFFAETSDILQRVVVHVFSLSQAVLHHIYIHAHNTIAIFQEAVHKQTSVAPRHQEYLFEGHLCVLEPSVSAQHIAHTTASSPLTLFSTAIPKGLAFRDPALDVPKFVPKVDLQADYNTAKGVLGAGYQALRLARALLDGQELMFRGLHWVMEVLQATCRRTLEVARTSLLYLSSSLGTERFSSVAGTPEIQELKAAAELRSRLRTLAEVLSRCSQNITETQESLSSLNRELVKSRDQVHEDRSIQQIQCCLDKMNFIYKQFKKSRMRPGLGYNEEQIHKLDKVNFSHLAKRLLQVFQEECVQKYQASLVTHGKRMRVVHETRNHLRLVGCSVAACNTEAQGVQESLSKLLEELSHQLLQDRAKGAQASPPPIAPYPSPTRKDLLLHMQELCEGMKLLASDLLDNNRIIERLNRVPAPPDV
Nature of the assay: Inhibition of IKKepsilon assessed as residual activity at 10 uM by Cherenkov counting relative to control in presence of 50 uM ATP.

Assay [7] deals with Serine/threonine-protein kinase pim-2 (Homo sapiens) (UniProt Q9P1W9). The assay can be described thus: Inhibition of PIM2 assessed as residual activity at 0.1 uM by Cherenkov counting relative to control in presence of 5 uM ATP. Put shortly: (§2)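 Single-concentration selectivity screen at 0.1 μM against a panel of 76 protein kinases. Each kinase was run at an ATP level approximating its Km for ATP. Output is mean residual activity as % of the control assay without compound, n = 3 ± SD.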
Sequence of Serine/threonine-protein kinase pim-2 (Homo sapiens) (Q9P1W9 whole entry, looked up): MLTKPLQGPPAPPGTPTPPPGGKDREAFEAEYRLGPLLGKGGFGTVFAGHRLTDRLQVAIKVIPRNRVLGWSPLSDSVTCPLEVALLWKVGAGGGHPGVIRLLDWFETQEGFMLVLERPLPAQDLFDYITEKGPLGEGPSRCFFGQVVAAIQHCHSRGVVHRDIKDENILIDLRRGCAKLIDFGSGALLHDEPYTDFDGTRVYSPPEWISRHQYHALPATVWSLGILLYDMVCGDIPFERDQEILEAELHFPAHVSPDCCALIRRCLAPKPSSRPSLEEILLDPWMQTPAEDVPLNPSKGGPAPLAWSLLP

Assay [8] has as its target Ribosomal protein S6 kinase alpha-1 (Homo sapiens) (UniProt Q15418). Nature of the assay: Inhibition of RSK1 assessed as residual activity at 0.1 uM by Cherenkov counting relative to control. Put shortly:
(§3)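 Single-concentration screen at 0.1 μM in a 76-kinase panel. ATP for each kinase was set near its Km for ATP. Residual activity is given as a percentage of control assays without compound, mean of n = 3 ± SD.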

Assay [9] addresses Dual specificity mitogen-activated protein kinase kinase 1 (Homo sapiens) (UniProt Q02750). The assay can be described thus: Inhibition of MKK1 assessed as residual activity at 0.1 uM by Cherenkov counting relative to control in presence of 5 uM ATP. Summed up: as §2
Assay [10] concerns the target T2, Dual specificity tyrosine-phosphorylation-regulated kinase 2 (Homo sapiens) (UniProt Q92630).
T2 sequence (whole entry): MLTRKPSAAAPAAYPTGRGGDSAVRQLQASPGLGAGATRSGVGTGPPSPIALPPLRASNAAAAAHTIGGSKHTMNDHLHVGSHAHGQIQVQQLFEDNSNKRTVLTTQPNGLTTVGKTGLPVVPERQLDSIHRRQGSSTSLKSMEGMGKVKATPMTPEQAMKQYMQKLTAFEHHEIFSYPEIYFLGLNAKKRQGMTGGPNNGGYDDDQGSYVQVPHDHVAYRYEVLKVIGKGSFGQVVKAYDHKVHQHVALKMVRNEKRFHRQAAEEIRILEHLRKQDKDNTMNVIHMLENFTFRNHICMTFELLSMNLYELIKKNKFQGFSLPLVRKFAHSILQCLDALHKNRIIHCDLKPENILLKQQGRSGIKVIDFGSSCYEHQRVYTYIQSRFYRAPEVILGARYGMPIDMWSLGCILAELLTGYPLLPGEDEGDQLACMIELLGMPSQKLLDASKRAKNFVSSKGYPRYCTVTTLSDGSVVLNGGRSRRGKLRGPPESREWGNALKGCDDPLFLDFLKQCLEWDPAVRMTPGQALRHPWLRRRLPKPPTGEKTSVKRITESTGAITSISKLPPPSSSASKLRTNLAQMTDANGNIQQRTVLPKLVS
Nature of the assay: Inhibition of DYRK2 assessed as residual activity at 0.1 uM by Cherenkov counting relative to control in presence of 50 uM ATP. Put shortly: (§4)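 Single-concentration screen at 0.1 µM across a panel of 76 protein kinases. Each kinase was run at an ATP concentration approximating its ATP Km. Results are % mean residual activity versus control assays without compound (n = 3 ± SD).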

The target of assay [11] is Tyrosine-protein kinase CSK (Homo sapiens) (UniProt P41240). The assay can be described thus: Inhibition of CSK assessed as residual activity at 0.1 uM by Cherenkov counting relative to control in presence of 20 uM ATP. Summed up:
as §4

Assay [12] concerns the target MAP/microtubule affinity-regulating kinase 3 (Homo sapiens) (UniProt P27448). Nature of the assay: Inhibition of MARK3 assessed as residual activity at 0.1 uM by Cherenkov counting relative to control in presence of 5 uM ATP. Summed up:
as §2

In assay [13] the target is SRSF protein kinase 1 (Homo sapiens) (UniProt Q96SB4). The assay can be described thus: Inhibition of SRPK1 assessed as residual activity at 0.1 uM by Cherenkov counting relative to control in presence of 50 uM ATP. Summed up:
as §3

The target of assay [14] is Serine/threonine-protein kinase Chk2 (Homo sapiens) (UniProt O96017). The assay can be described thus: Inhibition of CHK2 assessed as residual activity at 0.1 uM by Cherenkov counting relative to control in presence of 20 uM ATP. Summed up: as §4
Sequence of Serine/threonine-protein kinase Chk2 (Homo sapiens) (O96017 whole entry): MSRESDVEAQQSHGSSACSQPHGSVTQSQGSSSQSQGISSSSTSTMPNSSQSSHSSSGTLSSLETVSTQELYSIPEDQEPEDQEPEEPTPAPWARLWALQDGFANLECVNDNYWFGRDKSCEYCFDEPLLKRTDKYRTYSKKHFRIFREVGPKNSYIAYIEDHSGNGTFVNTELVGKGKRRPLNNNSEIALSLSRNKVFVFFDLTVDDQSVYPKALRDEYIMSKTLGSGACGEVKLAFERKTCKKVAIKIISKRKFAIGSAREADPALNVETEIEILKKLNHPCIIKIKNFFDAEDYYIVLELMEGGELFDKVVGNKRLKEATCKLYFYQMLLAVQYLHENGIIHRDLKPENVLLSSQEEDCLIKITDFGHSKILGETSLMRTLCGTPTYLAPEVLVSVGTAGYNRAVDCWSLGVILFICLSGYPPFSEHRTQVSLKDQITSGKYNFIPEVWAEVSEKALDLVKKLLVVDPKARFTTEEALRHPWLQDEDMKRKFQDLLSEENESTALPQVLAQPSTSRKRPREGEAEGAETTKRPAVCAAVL
The nature of assay [15]: Inhibition of AMPK assessed as residual activity at 0.1 uM by Cherenkov counting relative to control in presence of 50 uM ATP. Put shortly:
as §4

Sequence of SRSF protein kinase 1 (Homo sapiens) (Q96SB4 whole entry): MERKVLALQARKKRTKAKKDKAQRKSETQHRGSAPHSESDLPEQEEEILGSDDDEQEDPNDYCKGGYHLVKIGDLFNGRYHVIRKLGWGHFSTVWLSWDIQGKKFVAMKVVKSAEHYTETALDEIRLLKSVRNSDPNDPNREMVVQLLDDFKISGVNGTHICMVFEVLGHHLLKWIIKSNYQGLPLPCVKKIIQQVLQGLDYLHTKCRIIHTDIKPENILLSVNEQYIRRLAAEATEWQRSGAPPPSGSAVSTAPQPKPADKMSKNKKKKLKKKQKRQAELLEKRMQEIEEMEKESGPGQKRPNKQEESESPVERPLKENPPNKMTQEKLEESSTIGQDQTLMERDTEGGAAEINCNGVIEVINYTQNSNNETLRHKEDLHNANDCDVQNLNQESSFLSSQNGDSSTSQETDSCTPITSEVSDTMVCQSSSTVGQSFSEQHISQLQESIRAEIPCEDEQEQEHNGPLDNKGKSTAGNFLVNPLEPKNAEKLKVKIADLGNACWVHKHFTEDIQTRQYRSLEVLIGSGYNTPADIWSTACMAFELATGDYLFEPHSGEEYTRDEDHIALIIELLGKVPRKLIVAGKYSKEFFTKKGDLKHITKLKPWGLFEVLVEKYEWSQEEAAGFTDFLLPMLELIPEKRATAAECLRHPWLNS
Sequence of Tyrosine-protein kinase CSK (Homo sapiens) (P41240 2-450 limits assumed): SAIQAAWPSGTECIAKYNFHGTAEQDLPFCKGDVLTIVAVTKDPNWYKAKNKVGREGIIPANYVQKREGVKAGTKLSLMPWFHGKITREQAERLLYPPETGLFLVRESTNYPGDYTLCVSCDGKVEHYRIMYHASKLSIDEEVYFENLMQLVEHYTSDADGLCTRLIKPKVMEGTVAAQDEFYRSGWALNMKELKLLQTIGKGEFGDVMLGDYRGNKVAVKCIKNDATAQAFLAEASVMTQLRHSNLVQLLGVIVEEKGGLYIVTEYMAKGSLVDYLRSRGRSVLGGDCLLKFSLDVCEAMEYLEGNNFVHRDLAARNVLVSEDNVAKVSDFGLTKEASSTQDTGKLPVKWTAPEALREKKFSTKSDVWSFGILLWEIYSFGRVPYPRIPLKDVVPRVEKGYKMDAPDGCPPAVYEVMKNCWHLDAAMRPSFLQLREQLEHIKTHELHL
Sequence of Aurora kinase B (Homo sapiens) (Q96GD4 whole entry): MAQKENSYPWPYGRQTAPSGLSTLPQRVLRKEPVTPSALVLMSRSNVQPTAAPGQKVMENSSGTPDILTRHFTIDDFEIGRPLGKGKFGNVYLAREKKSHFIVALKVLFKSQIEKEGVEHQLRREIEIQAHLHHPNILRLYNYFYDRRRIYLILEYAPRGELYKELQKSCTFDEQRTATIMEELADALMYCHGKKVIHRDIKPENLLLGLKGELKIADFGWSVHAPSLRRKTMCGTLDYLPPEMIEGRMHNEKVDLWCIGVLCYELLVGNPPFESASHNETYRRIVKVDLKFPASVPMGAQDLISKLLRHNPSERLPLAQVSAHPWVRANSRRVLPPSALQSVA
Sequence of Ribosomal protein S6 kinase alpha-1 (Homo sapiens) (Q15418 whole entry): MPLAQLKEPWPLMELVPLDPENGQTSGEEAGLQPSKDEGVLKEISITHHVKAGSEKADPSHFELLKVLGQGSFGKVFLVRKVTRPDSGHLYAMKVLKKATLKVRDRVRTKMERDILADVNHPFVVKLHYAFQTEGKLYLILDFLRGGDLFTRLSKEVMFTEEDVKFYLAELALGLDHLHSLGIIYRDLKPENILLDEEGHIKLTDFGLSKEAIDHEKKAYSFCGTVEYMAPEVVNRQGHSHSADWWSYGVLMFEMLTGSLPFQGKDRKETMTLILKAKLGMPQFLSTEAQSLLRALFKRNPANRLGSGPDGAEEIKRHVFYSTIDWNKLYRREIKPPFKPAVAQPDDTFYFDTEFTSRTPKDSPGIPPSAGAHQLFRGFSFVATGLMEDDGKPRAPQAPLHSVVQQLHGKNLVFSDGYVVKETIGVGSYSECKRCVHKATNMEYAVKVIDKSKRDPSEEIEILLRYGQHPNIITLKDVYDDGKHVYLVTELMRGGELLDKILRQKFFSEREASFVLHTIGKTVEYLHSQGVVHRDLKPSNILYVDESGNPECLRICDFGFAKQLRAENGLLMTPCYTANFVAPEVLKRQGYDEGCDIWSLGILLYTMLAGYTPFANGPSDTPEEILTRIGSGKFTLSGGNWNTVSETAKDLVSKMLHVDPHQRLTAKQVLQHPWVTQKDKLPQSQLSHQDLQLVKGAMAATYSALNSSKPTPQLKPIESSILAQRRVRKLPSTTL
Sequence of MAP/microtubule affinity-regulating kinase 3 (Homo sapiens) (P27448 whole entry, looked up): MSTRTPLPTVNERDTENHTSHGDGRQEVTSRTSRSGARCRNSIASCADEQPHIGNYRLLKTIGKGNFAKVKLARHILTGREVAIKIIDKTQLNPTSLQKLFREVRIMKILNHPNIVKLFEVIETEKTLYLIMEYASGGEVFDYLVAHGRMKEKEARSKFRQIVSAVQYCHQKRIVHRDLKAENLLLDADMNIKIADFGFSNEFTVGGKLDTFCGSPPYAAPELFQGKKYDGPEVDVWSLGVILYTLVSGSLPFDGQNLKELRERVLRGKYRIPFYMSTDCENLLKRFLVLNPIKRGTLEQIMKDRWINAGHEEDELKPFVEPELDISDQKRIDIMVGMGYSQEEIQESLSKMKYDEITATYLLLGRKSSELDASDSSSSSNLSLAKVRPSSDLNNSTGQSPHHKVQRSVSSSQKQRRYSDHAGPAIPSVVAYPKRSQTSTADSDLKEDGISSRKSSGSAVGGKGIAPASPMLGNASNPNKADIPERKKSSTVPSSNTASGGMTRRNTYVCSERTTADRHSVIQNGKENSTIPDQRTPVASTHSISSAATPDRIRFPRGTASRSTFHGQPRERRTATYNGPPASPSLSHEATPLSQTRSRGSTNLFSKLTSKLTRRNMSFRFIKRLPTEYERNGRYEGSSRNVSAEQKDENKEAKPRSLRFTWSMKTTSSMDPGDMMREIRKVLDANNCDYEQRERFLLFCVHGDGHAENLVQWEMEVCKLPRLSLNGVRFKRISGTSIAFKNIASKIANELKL
Sequence of Dual specificity mitogen-activated protein kinase kinase 1 (Homo sapiens) (Q02750 whole entry): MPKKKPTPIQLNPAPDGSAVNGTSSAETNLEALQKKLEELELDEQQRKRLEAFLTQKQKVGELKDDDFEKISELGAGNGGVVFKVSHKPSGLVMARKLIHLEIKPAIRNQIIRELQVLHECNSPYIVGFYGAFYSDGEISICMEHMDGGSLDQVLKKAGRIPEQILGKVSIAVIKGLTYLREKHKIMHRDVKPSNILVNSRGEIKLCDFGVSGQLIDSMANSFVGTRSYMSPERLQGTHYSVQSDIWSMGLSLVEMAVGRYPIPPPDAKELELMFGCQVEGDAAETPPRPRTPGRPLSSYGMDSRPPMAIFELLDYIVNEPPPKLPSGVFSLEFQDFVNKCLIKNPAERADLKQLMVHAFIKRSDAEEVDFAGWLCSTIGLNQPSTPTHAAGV
Sequence of Aurora kinase C (Homo sapiens) (Q9UQB9 whole entry): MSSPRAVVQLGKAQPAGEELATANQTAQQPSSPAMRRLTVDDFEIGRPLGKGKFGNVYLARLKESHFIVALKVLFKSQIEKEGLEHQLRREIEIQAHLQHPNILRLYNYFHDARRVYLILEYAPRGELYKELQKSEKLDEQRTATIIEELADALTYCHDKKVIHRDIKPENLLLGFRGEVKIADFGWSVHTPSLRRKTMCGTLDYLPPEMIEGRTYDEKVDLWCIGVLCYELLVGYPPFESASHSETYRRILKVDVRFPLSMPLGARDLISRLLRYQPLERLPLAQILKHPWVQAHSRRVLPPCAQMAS

`CC(C)c1noc(-c2ccc(F)cc2)c1-c1ccncc1`: the Activity in assay [1] is 35%; in [2], 95%; in assay [3] it was 22%; in assay [4], 104%; in assay [5] it was 78%; in [6] it was 71%.

With `CC(C)c1onc(-c2ccc(F)cc2)c1-c1ccncc1`, the Activity in assay [1] amounted to 110%; in assay [2] it was 100%; in [3], 101%; in assay [4], 95%; in assay [5] it was 81%; in assay [6], 81%.

For the molecule `COc1ccc(/C=C/C(=O)Nc2cc(-c3[nH]c(SC)nc3-c3ccc(F)cc3)ccn2)c(OC)c1`, the Activity stood at 87% in assay [7]; 78% in assay [8]; 27% in assay [9]; 82% in [10]; 81% in assay [11]; 87% in [12]. Further, the Activity turned out to be 91% in assay [13], 79% in assay [14] and 92% in assay [15].

On to `COc1ccc(/C=C/C(=O)Nc2cc(-c3[nH]c([S+](C)[O-])nc3-c3ccc(F)cc3)ccn2)c(OC)c1` (stereo not given), for which the Activity turned out to be 101% in [7]; 80% in assay [8]; 18% in assay [9]; 101% in [10]; 79% in [11]; 89% in [12]. Besides, the Activity is 97% in assay [13], 85% in [14] and 99% in [15].
